This is an account of results in ChEMBL document CHEMBL1157638, “Fluorescent epigenetic small molecule induces expression of the tumor suppressor ras-association domain family 1A and inhibits human prostate xenograft” (J Med Chem, 2010).

The source made the active and inactive calls. The rule behind the calls is not given here.

Experiment [1] relates to PC-3. Kind of experiment: Growth inhibition of human PC3 cells after 24 hrs by trypan blue exclusion method. The class given is functional. The settings on record: PC-3, 24 h. The method, boiled down: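 PC-3 cells grown in phenol red-free IMEM with 10% FBS, 2 mM glutamine and penicillin/streptomycin at 37 °C, 5% CO2. Seeded in triplicate at 1.5 × 10⁴ cells/well. After 24 h, treated with DMSO vehicle or 1, 5, 15, 30 or 60 μM compound for 24 h. Cells trypsinized, stained with 0.4% trypan blue, and live and dead cells counted by hemocytometer. Mean ± SEM of three independent observations.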

Experiment [2] has as its system PC-3. Kind of experiment: Increase in RASSF1A gene expression in human PC3 cells at 15 uM after 3 days hrs by RT-PCR. The class given is functional. In short, it runs like this: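 PC-3 cells incubated 3 days with compound, then RNA extracted with TRIzol. 500 ng total RNA reverse-transcribed with random hexamers. RASSF1A amplified with previously described primers and conditions. Products run on 1.5% agarose and stained with ethidium bromide. Bands quantified by densitometry against untreated cells, with RASSF1A re-expression from the reference alkaloid set to 100%.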

Experiment [3] relates to PC-3. Description: […] in RASSF1A gene expression in human PC3 cells at 15 uM after 3 days hrs by RT-PCR. The experiment is classed as functional, cell-based.
Experiment [4] concerns PC-3. Description: Decrease in DNA synthesis in human PC3 cells at 5 uM after 24 hrs by BrdU incorporation assay. The experiment is classed as functional, cell-based. The method, boiled down:
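PC-3 cells were seeded at 2 × 10⁴ cells/well and exposed to 5 μM compound or DMSO for 24 h. BrdU incorporation was read by chemiluminescent cell proliferation ELISA on a luminometer. Background without anti-BrdU-peroxidase was subtracted and values were normalized to untreated control. Values are mean ± SEM.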
In general terms: Uptake of a labelled nucleoside into DNA is a usual measure of proliferation.

The target of experiment [5] is DNA (cytosine-5)-methyltransferase 1 (Homo sapiens) (UniProt P26358). Kind of experiment: Inhibition of DNA methyltransferase activity in human PC3 cells at 15 uM after 3 days. The class given is cell-based. The settings on record: PC-3. In short, it runs like this: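 PC-3 cells in complete growth medium treated 3 days with compound, then harvested. Nuclear extracts prepared by kit protocol, and DNMT activity measured with a commercial DNMT activity kit against untreated cells. Mean of three independent experiments ± SEM.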
DNA (cytosine-5)-methyltransferase 1 (Homo sapiens), sequence (P26358 whole entry): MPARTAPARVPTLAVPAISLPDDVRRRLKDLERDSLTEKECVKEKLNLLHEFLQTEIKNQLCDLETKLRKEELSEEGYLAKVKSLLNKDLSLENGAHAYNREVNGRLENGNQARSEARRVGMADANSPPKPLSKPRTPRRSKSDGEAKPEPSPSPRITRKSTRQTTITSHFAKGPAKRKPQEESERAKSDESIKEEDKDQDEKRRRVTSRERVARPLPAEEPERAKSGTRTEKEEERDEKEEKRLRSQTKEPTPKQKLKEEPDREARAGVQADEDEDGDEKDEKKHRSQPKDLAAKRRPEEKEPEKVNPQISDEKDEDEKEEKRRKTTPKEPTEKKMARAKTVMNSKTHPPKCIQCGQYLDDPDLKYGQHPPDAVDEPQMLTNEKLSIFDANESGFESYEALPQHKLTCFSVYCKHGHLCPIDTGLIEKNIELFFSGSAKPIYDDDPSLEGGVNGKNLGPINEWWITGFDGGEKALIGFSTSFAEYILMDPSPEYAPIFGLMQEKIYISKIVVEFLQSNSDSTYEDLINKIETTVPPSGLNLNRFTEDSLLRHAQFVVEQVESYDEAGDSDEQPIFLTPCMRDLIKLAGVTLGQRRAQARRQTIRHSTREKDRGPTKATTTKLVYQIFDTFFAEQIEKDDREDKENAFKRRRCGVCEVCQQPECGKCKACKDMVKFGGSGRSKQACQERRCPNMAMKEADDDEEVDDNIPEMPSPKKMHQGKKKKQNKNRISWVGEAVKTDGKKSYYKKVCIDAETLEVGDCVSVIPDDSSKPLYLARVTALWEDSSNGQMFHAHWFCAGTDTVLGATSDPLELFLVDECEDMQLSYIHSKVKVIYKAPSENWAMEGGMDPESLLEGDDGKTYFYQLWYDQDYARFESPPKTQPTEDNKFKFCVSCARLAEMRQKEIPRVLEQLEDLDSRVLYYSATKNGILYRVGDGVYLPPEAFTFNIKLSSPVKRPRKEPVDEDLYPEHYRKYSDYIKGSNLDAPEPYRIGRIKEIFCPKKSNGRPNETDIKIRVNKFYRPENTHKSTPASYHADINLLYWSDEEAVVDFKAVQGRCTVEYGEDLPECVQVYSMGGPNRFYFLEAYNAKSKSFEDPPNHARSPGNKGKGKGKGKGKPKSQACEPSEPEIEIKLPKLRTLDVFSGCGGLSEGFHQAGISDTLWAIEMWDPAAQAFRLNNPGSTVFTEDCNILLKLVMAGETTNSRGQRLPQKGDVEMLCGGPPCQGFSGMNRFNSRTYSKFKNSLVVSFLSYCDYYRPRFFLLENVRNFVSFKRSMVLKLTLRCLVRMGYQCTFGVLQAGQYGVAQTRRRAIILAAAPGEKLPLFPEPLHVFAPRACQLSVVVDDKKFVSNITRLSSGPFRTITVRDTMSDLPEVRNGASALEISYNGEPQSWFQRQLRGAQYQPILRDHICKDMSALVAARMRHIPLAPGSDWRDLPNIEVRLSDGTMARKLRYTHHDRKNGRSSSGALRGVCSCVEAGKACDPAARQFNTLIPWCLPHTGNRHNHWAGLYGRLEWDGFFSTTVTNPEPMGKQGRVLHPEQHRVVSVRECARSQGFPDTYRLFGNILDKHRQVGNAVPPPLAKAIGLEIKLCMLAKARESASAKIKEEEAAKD

As usually defined, the GI50 is the concentration that inhibits growth by half. A high value points to less potent growth inhibition. With `COc1ccc2c(c1)[nH]c1cc(OCc3ccccc3)c(C)cc12`, in the experiment on PC-3 [1], the GI50 is 48.9 µM. The result in the experiment with PC-3 [2] and with PC-3 [3] was inactive.
On to `COc1ccc2c(c1)[nH]c1c(C)c(OCc3ccccc3)ccc12`, for which growth in the experiment with PC-3 [1] was halved (GI50) at 17.6 µM. Also, the outcome (in the experiment on PC-3 [4]; in experiment [5]) was Active. Further, the Activity in the experiment with PC-3 [2] amounted to 50%.
`COc1ccc2c(c1)[nH]c1c(C)c(O)ccc12` returned a GI50 with PC-3 [1] of 18.7 µM. The outcome in experiment [5] was Active.
Turning to `COc1ccc2c(c1)[nH]c1cc(O)c(C)cc12`, in the experiment on PC-3 [1], the GI50 is 15.3 µM. Moreover, the outcome (in the experiment on PC-3 [4]; in experiment [5]) was Active.
Molecule `COc1ccc2c(c1)[nH]c1cc(OS(=O)(=O)c3cccc4c(N(C)C)cccc34)c(C)cc12` displayed a GI50 with PC-3 [1] of 22.9 µM. Further, the result with PC-3 [2] and in the experiment with PC-3 [3] was inactive.
